Measured values gathered from unrelated publications.
Protocols differ between the studies behind these lines.
Organism: Staphylococcus aureus
Observed: microbial growth

Structure (SMILES)	test	test system	conditions	MIC
CCC(CC)c1cc(CCN2CCCN(Cc3ccc(C(F)(F)F)cc3)CC2)nc(-c2ccncc2)n1	–	ATCCBAA1717	drug-resistant strain, clinical isolate	4 µg/mL
COc1ccc(OS(=O)(=O)NC(=O)CCCCc2ccccc2)cc1	–	ATCC33591 MRSA	drug-resistant strain	> 200 µg/mL
COC[C@H]1OC(=O)c2coc3c2[C@@]1(C)C1=C(C3=O)[C@@H]2CCC(=O)[C@@]2(C)C[C@H]1OC(C)=O	–	NCTC8325	–	> 30 µM
CCCCCCNC(=S)Nc1cccc(-c2cc(C(=O)OC)no2)c1	broth dilution	ATCC29213	–	> 64 µg/mL
Oc1cccc(-c2nc3ccccc3[nH]2)c1	broth dilution	ATCC43300 MRSA	drug-resistant strain	128 µg/mL
CCCCCCCCCCCCCCCC(=O)N(C)[C@H](CO)C(=O)N[C@H](C)C(=O)NCC(=O)N(C)[C@@H]1C(=O)N[C@@H](C)C(=O)N[C@H](C(=O)O)Cc2ccc(O)c(c2)-c2cc1ccc2O	–	MRSA	–	25 µg/mL
c1ccc(CCOC2CCCc3c2[nH]c2ccccc32)cc1 (stereo not drawn)	broth dilution	VISA	–	> 16 µg/mL
CCOc1ccc(-c2nc3ccc(C)cc3[nH]2)cc1	broth dilution	ATCC43300 MRSA	drug-resistant strain	256 µg/mL
CN[C@H](CC(C)C)C(=O)N[C@H]1C(=O)N[C@@H](CC(N)=O)C(=O)N[C@H]2C(=O)N[C@H]3C(=O)N[C@H](C(=O)N[C@H](C(=O)O)c4cc(O)cc(O)c4-c4cc3ccc4O)[C@H](O)c3ccc(c(Cl)c3)Oc3cc2cc(c3O[C@@H]2O[C@H](CO)[C@@H](O)[C@H](O)[C@H]2O[C@H]2C[C@](C)(N)[C@H](O)[C@H](C)O2)Oc2ccc(cc2Cl)[C@H]1O	broth dilution	ATCC29213	–	1 µg/mL
O=C(CCCCCCCCCCOc1ccccc1)CP(=O)(O)O	–	ATCC33591 MRSA	drug-resistant strain	100 µg/mL
COC(=O)c1cc(-c2cccc(NC(=O)Nc3cc(OC)ccc3OC)c2)on1	broth dilution	ATCC29213	–	> 64 µg/mL
C/C(=C\C(=O)OCCCCCCCCC(=O)O)C[C@@H]1OC[C@H](C[C@@H]2O[C@H]2[C@@H](C)[C@H](C)O)[C@@H](O)[C@H]1O	–	MRSA	drug-resistant strain	0.5 µM
CCCCCCCCCCCC(=O)CP(=O)(O)O	–	ATCC33591 MRSA	drug-resistant strain	100 µg/mL
CC(C)(C)c1cc(NC(=O)Nc2ccc(Oc3ccncc3)cc2)no1	–	NCTC8325	–	100 µM
CN[C@H](CC(C)C)C(=O)N[C@H]1C(=O)N[C@@H](CC(N)=O)C(=O)N[C@H]2C(=O)N[C@H]3C(=O)N[C@H](C(=O)N[C@H](C(=O)O)c4cc(O)cc(O)c4-c4cc3ccc4O)[C@H](O)c3ccc(c(Cl)c3)Oc3cc2cc(c3O[C@@H]2O[C@H](CO)[C@@H](O)[C@H](O)[C@H]2O[C@H]2C[C@](C)(N)[C@H](O)[C@H](C)O2)Oc2ccc(cc2Cl)[C@H]1O	–	USA300	–	1 µg/mL
CNC(=O)c1cc(Oc2ccc(NC(=S)Nc3ccc(Cl)c(C(F)(F)F)c3)cc2)ccn1	–	NCTC8325	–	10 µM
COc1cccc(OC)c1C(=O)N[C@@H]1C(=O)N2[C@@H]1SC(C)(C)[C@@H]2C(=O)O	–	ATCCBAA1717	drug-resistant strain, clinical isolate	> 64 µg/mL
COC(=O)c1cc(-c2cccc(NC(=O)Nc3cccc(C(F)(F)F)c3)c2)on1	broth dilution	ATCC29213	–	> 64 µg/mL
Cc1ccc2[nH]c3c(c2c1)CCCC3NCCc1ccc(O)cc1 (stereo not drawn)	broth dilution	ATCC29213	–	16 µg/mL
COC(=O)c1cc(-c2cccc(NC(=O)Nc3cccc(Cl)c3Cl)c2)on1	broth dilution	ATCC29213	–	8 to 16 µg/mL
CC(c1ccc(Cl)c(Cl)c1)n1cnc2cc3c(cc21)CCC3 (stereo not drawn)	–	–	–	3.1 to 6.3 µg/mL
C=CCCCCCCCCC(=O)C(F)(F)P(=O)(O)O	–	ATCC33591 MRSA	drug-resistant strain	> 200 µg/mL
CN[C@H](CC(C)C)C(=O)N[C@H]1C(=O)N[C@@H](CC(N)=O)C(=O)N[C@H]2C(=O)N[C@H]3C(=O)N[C@H](C(=O)N[C@H](C(=O)O)c4cc(O)cc(O)c4-c4cc3ccc4O)[C@H](O)c3ccc(c(Cl)c3)Oc3cc2cc(c3O[C@@H]2O[C@H](CO)[C@@H](O)[C@H](O)[C@H]2O[C@H]2C[C@](C)(N)[C@H](O)[C@H](C)O2)Oc2ccc(cc2Cl)[C@H]1O	–	BAA2312	drug-resistant strain	0.78 µg/mL

Structure (SMILES)	test	test system	conditions	MIC
Clc1ccc(-c2nc3ccccc3n2Cc2ccccc2)cc1Cl	broth dilution	ATCC43300 MRSA	drug-resistant strain	16 µg/mL
CC1=C(C(=O)O)N2C(=O)[C@@H](NC(=O)[C@H](N)C3=CCC=CC3)[C@H]2SC1	–	USA300	–	128 µg/mL
CC(C)C[C@H](NC(=O)[C@@H](NC(=O)N[C@H](C(=O)O)C(C)C)[C@@H]1CCNC(=N)N1)C(=O)NCCCN[C@H](C(=O)O)[C@H](O[C@@H]1O[C@H](CN)[C@@H](O)[C@H]1O)[C@H]1O[C@@H](n2ccc(=O)[nH]c2=O)[C@H](O)[C@@H]1O	–	NEWMAN	–	> 80 µg/mL
CC1(C)CC[C@]2(C(=O)O)CC[C@]3(C)C(=CC[C@@H]4[C@@]5(C)CC[C@H](O)C(C)(C)[C@@H]5CC[C@]43C)[C@@H]2C1	–	83254	–	64 µg/mL
Oc1cc(Cl)ccc1Oc1ccc(Cl)cc1Cl	–	–	–	1.8 µg/mL
Fc1ccc(-c2nc3ccccc3[nH]2)cc1	broth dilution	ATCC43300 MRSA	drug-resistant strain	512 µg/mL
O=[N+]([O-])c1ccc(-c2nc3cc(Cl)ccc3[nH]2)o1	broth dilution	ATCC700699 MRSA	drug-resistant strain	2 µg/mL
Cc1ccc2nc(-c3cccc([N+](=O)[O-])c3)[nH]c2c1	broth dilution	ATCC43300 MRSA	drug-resistant strain	64 µg/mL
COC(=O)c1cc(-c2cccc(NC(=O)Nc3ccccc3C)c2)on1	broth dilution	ATCC29213	–	> 64 µg/mL
CC1(C)S[C@@H]2[C@H](NC(=O)[C@H](N)c3ccccc3)C(=O)N2[C@H]1C(=O)O	–	USA300	–	64 µg/mL
COC(=O)c1cc(-c2cccc(NC(=O)Nc3ccc(Cl)cc3)c2)on1	broth dilution	ATCC29213	–	> 64 µg/mL
O=[N+]([O-])c1cccc(-c2nc3ccccc3[nH]2)c1	broth dilution	ATCC43300 MRSA	drug-resistant strain	64 µg/mL
COC(=O)c1cc(-c2cccc(NC(=O)Nc3cccc(Br)c3)c2)on1	broth dilution	ATCC29213	–	> 64 µg/mL
Cc1ccc2nc(-c3ccc(Cl)cc3)[nH]c2c1	broth dilution	ATCC43300 MRSA	drug-resistant strain	512 µg/mL
O=C(Nc1ccc(O)cc1)Nc1ccc(Cl)c(C(F)(F)F)c1	–	NCTC8325	–	100 µM
CO[C@H]1/C=C/O[C@@]2(C)Oc3c(C)c(O)c4c(O)c(c(/C=N/N5CCN(C)CC5)c(O)c4c3C2=O)NC(=O)/C(C)=C\C=C\[C@H](C)[C@H](O)[C@@H](C)[C@@H](O)[C@@H](C)[C@H](OC(C)=O)[C@@H]1C	–	NEWMAN	–	0.12 µg/mL
COC(=O)c1cc(-c2cccc(NC(=S)Nc3cccc(Cl)c3)c2)on1	broth dilution	ATCC29213	–	> 64 µg/mL
O=[N+]([O-])c1ccc(-c2nc3ccccc3n2Cc2ccccc2)cc1	broth dilution	ATCC43300 MRSA	drug-resistant strain	4 µg/mL
O=[N+]([O-])c1ccc(/C=N/Nc2nc(Nc3ccccc3)nc(Nc3ccccc3)n2)o1	–	ATCC43300	–	2.4 µM
CCCCCCCCCCCC(=O)NP(=O)(O)O	–	ATCC33591 MRSA	drug-resistant strain	200 µg/mL
CC1(C)S[C@@H]2[C@H](NC(=O)Cc3ccccc3)C(=O)N2[C@H]1C(=O)O	–	USA300	–	128 µg/mL
CC1C(=NOCc2cn(-c3ccccc3)nn2)CC(c2ccccc2)OC1c1ccccc1 (stereo not drawn)	broth dilution	MTCC96	24 h	25 µg/mL
